Results taken from ChEMBL document CHEMBL4020839, “Class I HDAC Inhibitors Display Different Antitumor Mechanism in Leukemia and Prostatic Cancer Cells Depending on Their p53 Status” (J Med Chem, 2018).
Activity calls are given as the source filed them. The rule behind the calls is not given here.

What was measured:
Histone deacetylase 8 = molecular target: T1, Histone deacetylase 8 (Homo sapiens, UniProt Q9BY41); assay: Inhibition of full length recombinant human C-terminal His-tagged HDAC8 expressed in baculovirus expression system using Boc-Lys(trifluoroacetyl)-AMC as substrate preincubated for 1 hr followed by substrate addition measured after 2 hrs by fluorescence assay
T1 sequence (Q9BY41 whole entry): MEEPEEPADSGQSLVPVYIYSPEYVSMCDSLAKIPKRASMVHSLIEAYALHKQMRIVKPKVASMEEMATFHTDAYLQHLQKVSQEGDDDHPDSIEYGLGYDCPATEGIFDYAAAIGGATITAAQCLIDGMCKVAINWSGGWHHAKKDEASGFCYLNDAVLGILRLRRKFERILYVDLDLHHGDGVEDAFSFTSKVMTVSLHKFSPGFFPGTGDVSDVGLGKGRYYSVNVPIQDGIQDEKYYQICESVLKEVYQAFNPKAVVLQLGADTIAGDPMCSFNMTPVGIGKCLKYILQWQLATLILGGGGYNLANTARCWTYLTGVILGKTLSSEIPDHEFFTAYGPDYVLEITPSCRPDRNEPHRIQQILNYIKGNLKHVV
Method in brief: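 Recombinant HDAC incubated with serial compound dilutions at 30 °C for 1 h. Reaction run 2 h at 30 °C, stopped with developer containing trypsin and TSA. Fluorescence read after 30 min at 360/460 nm. Inhibition relative to control wells; IC50 from variable-slope fit.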

MV4-11 = assay: Antiproliferative activity against human MV4-11 cells assessed as cell death at 2 to 10 uM after 24 to 48 hrs by CellTiter-Blue assay; assay type: functional, cell-based
Method in brief: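 MV4-11 and PC-3 cells treated with 10 or 2 μM (or 0 μM) and sampled at 24 and 48 h. Viable cells measured by CellTiter-Blue resorufin fluorescence, read as in the EC50 assay, which is proportional to viable cell number. Representative of n = 2 experiments.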

CCCNNC(=O)c1ccc(NC(=O)[C@H](Cc2c[nH]c3ccccc23)NC(=O)c2ccc(OC)cc2)cc1
IC50 (Histone deacetylase 8): 0.626 µM | Activity (MV4-11): Active
